How the values were obtained:
OPM-2 = test: Cytotoxicity against human OPM2 cells after 96 hrs by trypan blue exclusion assay; format: functional, cell-based; conditions: OPM-2, 96 h
Procedure, shortened: (§1)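 Cells grown in DMEM or RPMI with 10% FBS and penicillin-streptomycin, seeded at 1.0 × 10⁵ cells/mL/well in 6-well dishes. Compound added at a range of concentrations 24 h after seeding. Viable cells counted by trypan blue exclusion from duplicate wells after 96 h of exposure; dose-response end point.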

CEM/C2 [1] = test: Resistance ratio of IC50 for human CEM cells to IC50 for multidrug-resistant human CEM/C2 cells; format: functional
Procedure, shortened: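 Cells were grown in DMEM or RPMI with 10% FBS and plated at 1.0 × 10⁵ cells/mL/well in 6-well dishes. Compound was added 24 h later at various concentrations for 96 h. Viable cells were counted from duplicate wells by trypan blue exclusion, and the IC50 of each line gave the ratio.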

[2] = Cytotoxicity against human COLO320 cells after 96 hrs by trypan blue exclusion assay; format: functional, cell-based; conditions: COLO 320, 96 h; procedure, shortened: as §1
[3] = Cytotoxicity against human WM1341D cells after 96 hrs by trypan blue exclusion assay; format: functional, cell-based
Procedure, shortened: (§2)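 Cells grown in DMEM or RPMI with 10% FBS and 1 unit/mL penicillin-streptomycin, seeded at 1.0 × 10⁵ cells/mL/well in 6-well dishes; compound added 24 h later at various concentrations. After 96 h of treatment, viable cells counted by trypan blue exclusion in duplicate wells; dose-response end point.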

BXPC-3 = test: Cytotoxicity against human BxPC3 cells after 96 hrs by trypan blue exclusion assay; format: functional, cell-based; conditions: BXPC-3, 96 h; procedure, shortened: as §1
AGS = test: Cytotoxicity against human AGS cells after 96 hrs by trypan blue exclusion assay; format: functional, cell-based; procedure, shortened: as §1
BT-20 = test: Cytotoxicity against human BT20 cells after 96 hrs by trypan blue exclusion assay; format: functional, cell-based; conditions: BT-20, 96 h; procedure, shortened: as §1
SW480 = test: Cytotoxicity against human SW480 cells after 96 hrs by trypan blue exclusion assay; format: functional, cell-based; conditions: SW480, 96 h; procedure, shortened: as §2
MDA-MB-231 = test: Cytotoxicity against human MDA-MB-231 cells after 96 hrs by trypan blue exclusion assay; format: functional, cell-based; conditions: MDA-MB-231, 96 h; procedure, shortened: as §1
HeLa = test: Cytotoxicity against human HeLa cells after 96 hrs by trypan blue exclusion assay; format: functional, cell-based; procedure, shortened: as §1
[4] = Cytotoxicity against human HCC1428 cells after 96 hrs by trypan blue exclusion assay; format: functional, cell-based; conditions: HCC1428, 96 h; procedure, shortened: as §1
LP-1 = test: Cytotoxicity against human LP-1 cells after 96 hrs by trypan blue exclusion assay; format: functional, cell-based; conditions: LP-1, 96 h; procedure, shortened: as §1
MOLT-4 = test: Cytotoxicity against human MOLT4 cells after 96 hrs by trypan blue exclusion assay; format: functional, cell-based; conditions: MOLT-4, 96 h; procedure, shortened: as §1
NCI-H417 = test: Cytotoxicity against human NCI-N417 cells after 96 hrs by trypan blue exclusion assay; format: functional, cell-based; conditions: NCI-H417, 96 h; procedure, shortened: as §1
[5] = Cytotoxicity against human WM3211 cells after 96 hrs by trypan blue exclusion assay; format: functional, cell-based; conditions: WM3211, 96 h; procedure, shortened: as §2
[6] = Cytotoxicity against human […] cells after 96 hrs by trypan blue exclusion assay; format: functional, cell-based; procedure, shortened: as §2
[7] = Cytotoxicity against human KG1a cells after 96 hrs by trypan blue exclusion assay; format: functional, cell-based; conditions: KG-1a; procedure, shortened: as §1
MCF7 = test: Cytotoxicity against human MCF7 cells after 96 hrs by trypan blue exclusion assay; format: functional, cell-based; conditions: MCF7, 96 h; procedure, shortened: as §1
K562 = test: Cytotoxicity against human K562 cells after 96 hrs by trypan blue exclusion assay; format: functional, cell-based; conditions: k562; procedure, shortened: as §1
[8] = Cytotoxicity against human RF1 cells after 96 hrs by trypan blue exclusion assay; format: functional, cell-based; conditions: RF1, 96 h; procedure, shortened: as §2
[9] = Cytotoxicity against human Z138C cells after 96 hrs by trypan blue exclusion assay; format: functional, cell-based; procedure, shortened: as §2
NCI-H1975 = test: Cytotoxicity against human NCI-H1975 cells after 96 hrs by trypan blue exclusion assay; format: functional, cell-based; conditions: NCI-H1975, 96 h; procedure, shortened: as §1
PANC-1 = test: Cytotoxicity against human PANC1 cells after 96 hrs by trypan blue exclusion assay; format: functional, cell-based; conditions: PANC-1, 96 h; procedure, shortened: as §1
[10] = Cytotoxicity against human PS41 cells after 96 hrs by trypan blue exclusion assay; format: cell-based; conditions: PS41, 96 h; procedure, shortened: as §1
NCI-H157 = test: Cytotoxicity against human NCI-H157 cells after 96 hrs by trypan blue exclusion assay; format: functional, cell-based; conditions: NCI-H157, 96 h; procedure, shortened: as §1
CEM/C2 [11] = test: Cytotoxicity against multidrug-resistant human CEM/C2 cells assessed as cell viability after 96 hrs by trypan blue exclusion; format: functional, cell-based; conditions: CEM/C2, 96 h; procedure, shortened: as §2
HCC70 = test: Cytotoxicity against human HCC70 cells after 96 hrs by trypan blue exclusion assay; format: functional, cell-based; conditions: HCC70, 96 h; procedure, shortened: as §1
[12] = Cytotoxicity against human RF48 cells after 96 hrs by trypan blue exclusion assay; format: functional, cell-based; conditions: RF48, 96 h; procedure, shortened: as §2
[13] = Cytotoxicity against human GRANTA-519 cells after 96 hrs by trypan blue exclusion assay; format: functional, cell-based; conditions: Granta-519, 96 h; procedure, shortened: as §1
MIA PaCa-2 = test: Cytotoxicity against human MIAPaCa2 cells after 96 hrs by trypan blue exclusion assay; format: functional, cell-based; conditions: MIA PaCa-2, 96 h; procedure, shortened: as §1
DU-145 = test: Cytotoxicity against human DU145 cells after 96 hrs by trypan blue exclusion assay; format: functional, cell-based; conditions: du-145; procedure, shortened: as §1
[14] = Cytotoxicity against human WM239A cells after 96 hrs by trypan blue exclusion assay; format: functional, cell-based; procedure, shortened: as §2
COLO 205 = test: Cytotoxicity against human COLO205 cells after 96 hrs by trypan blue exclusion assay; format: functional, cell-based; conditions: COLO 205, 96 h; procedure, shortened: as §1
T47D = test: Cytotoxicity against human T47D cells after 96 hrs by trypan blue exclusion assay; format: functional, cell-based; procedure, shortened: as §2
[15] = Cytotoxicity against human 451LU cells after 96 hrs by trypan blue exclusion assay; format: functional, cell-based; procedure, shortened: as §1
[16] = Cytotoxicity against human NAMALWA cells after 96 hrs by trypan blue exclusion assay; format: functional, cell-based; conditions: NAMALVA; procedure, shortened: as §1
[17] = Cytotoxicity against human WM278 cells after 96 hrs by trypan blue exclusion assay; format: functional, cell-based; conditions: WM278, 96 h; procedure, shortened: as §2
[18] = Cytotoxicity against human U87 cells after 96 hrs by trypan blue exclusion assay; format: functional, cell-based, U-87MG ATCC; conditions: U-87 MG; procedure, shortened: as §2
HCT-116 = test: Cytotoxicity against human HCT116 cells after 96 hrs by trypan blue exclusion assay; format: functional, cell-based; conditions: HCT-116, 96 h; procedure, shortened: as §1
HFL1 [19] = test: Cell cycle arrest in human HFL1 cells assessed as accumulation of cells in G2/M phase at 0.1 to 1 uM after 24 hrs by propidium iodide staining-based flow cytometric analysis; format: ADME; conditions: hfl1, 24 h
Procedure, shortened: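 DMEM with 10% FBS; 1.0 × 10⁶ cells/dish, treated 24 h after plating and harvested 24 h after treatment. Trypsinized cells were pooled with floating cells, PBS-washed and fixed in ice-cold 70% ethanol for ≥24 h. Cells were stained with propidium iodide plus RNase A for 30 min at 37 °C. DNA content was read by flow cytometry with cell-cycle modelling.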

HEL = test: Cytotoxicity against human HEL cells after 96 hrs by trypan blue exclusion assay; format: functional, cell-based; procedure, shortened: as §1
HFL1 [20] = test: Induction of apoptosis in human HFL1 cells assessed as PARP1 cleavage at 0.25 to 5 uM after 48 hrs by Western blot analysis; format: cell-based; conditions: hfl1, 48 h
Procedure, shortened: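 DU145 or HFL-1 cells plated at 3.0 × 10⁶ per […], treated 24 h later with DMSO or compound for 48 h. Frozen pellets lysed in 1% NP40/PBS with protease inhibitors. Equal protein run on 10% SDS-PAGE, transferred to nitrocellulose, probed with anti-PARP antibody, ECL detection.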

[21] = Aqueous solubility of the compound; format: physicochemical; conditions: water

solubility [21]: 28 mg/mL
Structure (SMILES): COc1cc(OC)c(/C=C/S(=O)(=O)Cc2ccc(OC)c(NCC(=O)[O-])c2)c(OC)c1.[Na+] [RIGOSERTIB SODIUM]
IC50 (OPM-2): 15 nM
Ratio IC50 (CEM/C2 [1]): 2
IC50 [2]: 60 nM
IC50 [3]: 100 nM
IC50 (BXPC-3): 75 nM
IC50 (AGS): 80 nM
IC50 (BT-20): 80 nM
IC50 (SW480): 60 nM
IC50 (MDA-MB-231): 25 nM
IC50 (HeLa): 100 nM
IC50 [4]: 60 nM
IC50 (LP-1): 30 nM
IC50 (MOLT-4): 40 nM
IC50 (NCI-H417): 80 nM
IC50 [5]: 75 nM
IC50 [6]: 10 nM
IC50 [7]: 30 nM
IC50 (MCF7): 75 nM
IC50 (K562): 15 nM
IC50 [8]: 50 nM
IC50 [9]: 75 nM
IC50 (NCI-H1975): 90 nM
IC50 (PANC-1): 40 nM
IC50 [10]: > 100000 nM
IC50 (NCI-H157): 80 nM
IC50 (CEM/C2 [11]): 50 nM
IC50 (HCC70): 75 nM
IC50 [12]: 50 nM
IC50 [13]: 75 nM
IC50 (MIA PaCa-2): 50 nM
IC50 (DU-145): 100 nM
IC50 [14]: 75 nM
IC50 (COLO 205): 150 nM
IC50 (T47D): 170 nM
IC50 [15]: 25 nM
IC50 [16]: 75 nM
IC50 [17]: 150 nM
IC50 [18]: 80 nM
IC50 (HCT-116): 75 nM
Activity (HFL1 [19]): Toxic
IC50 (HEL): 50 nM
Activity (HFL1 [20]): Non-toxic
